Rows were chosen to be rich in hits. Some 2.2% of all compounds tested hit in one or more screens of this group.
VIM-2 inhibitor: inhibitors of Pseudomonas aeruginosa VIM-2 metallo-beta-lactamase | purified VIM-2, nitrocefin hydrolysis, epi-absorbance fluorescence | inhibition, % at 5.6 µM | actives 0.89% (n = 290,000) | AID 1527;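 active = inhibition above the mean of all tested compounds plus 3 SD, cutoff set per screening run, cut at about 7.5% in these data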;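 note: red hydrolysis product quenches plate fluorescence so inhibitors raise well fluorescence; 0% = enzyme with DMSO and 100% = DMSO without enzyme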
PHOSPHO1 block: inhibitors of human PHOSPHO1 phosphatase. actives 1.1% (n = 290,000). recombinant PHOSPHO1, absorbance phosphatase assay. inhibition, % at 13.3 µM; in the data active = inhibition above about 60%
Target sequence (Q8TCT1 whole entry, looked up): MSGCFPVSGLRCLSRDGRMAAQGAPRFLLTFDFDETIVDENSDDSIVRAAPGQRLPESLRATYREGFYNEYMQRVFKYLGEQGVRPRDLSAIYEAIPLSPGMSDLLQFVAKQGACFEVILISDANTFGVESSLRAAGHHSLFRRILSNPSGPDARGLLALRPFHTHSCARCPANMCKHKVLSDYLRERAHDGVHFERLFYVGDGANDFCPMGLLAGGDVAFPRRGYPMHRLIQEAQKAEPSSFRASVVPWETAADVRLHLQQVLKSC
PvdQ acylase: blocks Pseudomonas aeruginosa PvdQ acylase activity; AID 488965; inhibition, % at 10 µM; purified PvdQ acylase, fluorescence plate reader; actives 0.063% (n = 340,000); in the data active = inhibition above about 30%, passing the limit was not always enough;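 note: 0% = vehicle neutral wells and 100% = reference inhibitor wells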
CR mimetic SO: lowers age-related superoxide in aged yeast cells. S. cerevisiae aged cells, superoxide DHE fluorescence; active compounds read low. superoxide response (% of plate mean), % at 10 µM. actives 0.18% (n = 330,000). AID 2690;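 active = superoxide response under a set limit, about three screen SD below normal, cut at about 65% in these data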;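 note: yeast aged for seven days with compound at 30 °C before DHE staining; 100% = average MFI of all compound-treated wells on the plate with controls excluded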
IMP-1 inh: inhibitors of Pseudomonas aeruginosa IMP-1 metallo-beta-lactamase. purified IMP-1, nitrocefin hydrolysis, epi-absorbance fluorescence. inhibition, % at 5.6 µM. actives 0.45% (n = 290,000). AID 1556;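 active = inhibition above the mean plus 3 SD of all compounds in the same screening run, cut at about 4.5% in these data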;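 note: 0% = IMP-1 with DMSO and 100% = DMSO wells lacking enzyme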
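assay system = purified recombinant IMP-1 metallo-beta-lactamase enzyme | schedule = 15 min preincubation plus 25 min reaction at 25 °C | signal = Epi-absorbance fluorescence, 480 nm excitation, 530 nm emission | read-out basis = percent inhibition from optical density relative to buffer-blank wells | controls = IMP-1 with DMSO as 0%, enzyme-free DMSO as 100%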
Active calls of the source: *; x = not tested or not shown.

SMILES	VIM-2 inhibitor	PHOSPHO1 block	PvdQ acylase	CR mimetic SO	IMP-1 inh
CCOC(=O)c1c(C)oc2c1c(C(c1cccnc1)N1CCN(C)CC1)c(O)c1ccccc12 (configuration not stated)	x	-25	x	x	x
Cc1ccc(C)c(NC(=S)NCCc2ccc(F)cc2)c1	-2	-6	-2	82	20*
COc1ccccc1-c1nnc2sc(-c3ccc(N(C)C)cc3)nn12	-4	6	-18	119	15*
COc1ccc(-n2nc3c(N4CCC(C(=O)NCc5ccccc5C)CC4)nnc(C)c3c2C)cc1	3	28	0	121	11*
O=C(NCC(=O)N1CCN(S(=O)(=O)c2c(F)cccc2F)CC1)c1ccccc1F	x	x	3	x	x
CN(C)c1ccc(C(c2nnnn2C(C)(C)C)N2CCN(C(=O)c3ccco3)CC2)cc1 (configuration not stated)	-1	88*	-5	97	-4
CN(CCc1ccccn1)C1CCCN(S(=O)(=O)c2ccc(F)c(Cl)c2)C1 (configuration not stated)	0	47	-2	78	-1
CCc1nnc2c(NCCc3ccccc3)nc3ccccc3n12	8.5*	11	-14	107	-2
CCN(CC)c1ccc(C(=O)OCC(=O)NCC2CCCO2)cc1 (configuration not stated)	-2	28	-6	103	-6
Cc1ccc(-n2c(-c3cn(C)nc3C)n[nH]c2=S)cc1	8.9*	9	x	101	-5
NNC(=O)c1ccc(NS(=O)(=O)c2ccc(Br)cc2)cc1	-3	-12	x	109	-4
CCOC(CNC(=O)c1cc2c(=O)n(CC)c3ccccc3c2s1)OCC	6	29	-16	97	-1
O=C1C2C3C=CC(C3)C2C(=O)N1c1ccncc1 (configuration not stated)	0	33	-12	109	-2
COc1ccccc1CNC(=O)N1CCN(c2ccccc2C)CC1	1	2	-10	111	52*
Cc1cccc(Nc2nc(-c3ccccn3)cs2)n1	-3	71*	-12	88	-6
O=C(COC(=O)CSc1ccc(Cl)cc1)Nc1ccc2[nH]c(=O)[nH]c2c1	x	x	11	127	x
CCCC(C)C(=O)Nc1nc(C)c(-c2csc(Nc3cc(OC)ccc3OC)n2)s1 (configuration not stated)	-2	77*	-3	100	-3
Cc1ccc(C)c2nc3sc(C(=O)O)cc3cc12	9.6*	40	-8	112	-4
COc1cc(/C=C2/SC(=S)N(Cc3ccccc3)C2=O)ccc1O	3	34	5	98	4.7*
Cc1nn(CC(=O)N2CCN(C)CC2)c(=O)c2c1sc1ccccc12	11*	15	-9	89	-4
CC(C)(C)C(=O)NC(=S)Nc1ccccc1C(=O)Nc1ccccc1	-1	27	-7	100	17*
Clc1ccccc1-c1ncc2ccccn12	-2	61*	0	97	0
COc1cccc(-c2ccc(-c3noc(-c4ccccc4F)n3)c(OC)n2)c1	0	0	-7	107	0
O=C1/C(=C\c2ccc(O)c(O)c2)SC(=S)N1Cc1ccccc1	-1	39	-3	106	1
O=C(OCN1C(=O)c2ccccc2C1=O)c1cc(S(=O)(=O)N2CCOCC2)ccc1F	x	x	0	x	x
SMILES	VIM-2 inhibitor	PHOSPHO1 block	PvdQ acylase	CR mimetic SO	IMP-1 inh
O=C(NCc1nc(-c2ccc(C(F)(F)F)cc2)no1)Nc1cc(Cl)cc(Cl)c1	-2	37	5	121	-4
COc1ccccc1C(=O)C1CCCN(Cc2cccc3nccnc23)C1 (configuration not stated)	1	60*	-3	109	-3
O=C(NC(NC(=S)Nc1ccc(Cl)cc1Cl)C(Cl)(Cl)Cl)c1cccc([N+](=O)[O-])c1 (configuration not stated)	0	37	-14	103	0
Cc1ccc(-c2nn3c(C)nnc3c3ccccc23)cc1S(=O)(=O)NCc1ccccc1	-1	9	-7	90	-1
COc1ccc2cc(C3CC(c4ccco4)=NN3S(=O)(=O)c3ccccc3)c(Cl)nc2c1 (configuration not stated)	-4	1	-7	54*	-1
Fc1ccc(-c2cc(C(F)(F)F)nc(-n3cncn3)n2)cc1	9.7*	4	-9	104	-3
CCN(CC(=O)Nc1ccc(NC(C)=O)cc1)CC(=O)Nc1ccc(Cl)c(Cl)c1	0	36	-6	91	5.9*
CCCCOC(=O)Sc1nc2ccccc2o1	0	94*	7	93	-3
Cc1ccc(NC(=O)CN2C(=O)c3ccccc3S2(=O)=O)c(C)c1	0	39	-8	101	-2
Cc1cc(-c2ccco2)c(C#N)c2nc3ccccc3n12	7	14	-11	69	0
CCOC(=O)c1c(NC(=O)CSc2nnc(Cc3ccccc3)o2)sc(C(C)=O)c1C	-6	-20	27	94	-4
COc1cc(OC)c(C(=O)OC(C)C(=O)Nc2cccc(C(F)(F)F)c2)cc1OC (configuration not stated)	0	-11	2	96	-3
Cc1ccc2oc(=O)c3cc(C(=O)NCCN4CCN(C)CC4)sc3c2c1	12*	-2	-19	104	-2
O=C(O)CCSCC(=O)c1ccc2c(c1)OCCO2	-1	78*	2	100	-1
Cc1c(C)n(CCc2ccccc2)c2ncnc(NN)c12	7.8*	16	-5	77	1
c1ccc(-c2nnc(SCc3nc4ccccc4[nH]3)n2Cc2ccco2)nc1	-4	72*	-12	92	-2
CC(=O)c1coc2c1cc(O)c1ccccc12	1	64*	-4	91	-4
Cc1cc(-c2n[nH]c(=S)n2-c2ccccc2C)cs1	11*	-26	-9	106	-3
O=C(c1ccco1)N1CCN(c2c([N+](=O)[O-])nn(-c3cccc(Cl)c3)[n+]2[O-])CC1	-3	11	-5	102	7.8*
CCOCc1cnc(C)nc1NCC(=O)c1c(C)[nH]c2ccc(OC)cc12	0	64*	-10	82	-3
COc1cc2[nH]c(=O)n(Cc3ccc(C(=O)N4CCC(N5CCCCC5)CC4)cc3)c(=O)c2cc1OC	-2	46	-17	106	-3
Cc1ccc(N2CCN(C(=O)c3cc(-c4ccc(F)cc4)[nH]c3C)CC2C)cc1 (configuration not stated)	0	9	-14	97	-2
O=C(CSc1nnc(SCC(=O)c2ccco2)s1)c1ccco1	-1	33	-14	118	0
O=C1/C(=C/c2ccccc2F)SC(=S)N1CCC(=O)N1CCCCC1CCO (configuration not stated)	-1	64*	-5	101	-2
O=[N+]([O-])c1ccc(COc2cccc(CN3CCCCC3)c2)cc1	x	x	-16	x	x
Cc1cc2n(c(=O)c1C#N)CCCN2c1cccc(Cl)c1	10*	-10	-6	104	3
S=C(Cc1cccnc1)N1CCOCC1	0	60*	19	94	-4
COc1ccc(-c2nn3c(-c4cccc(C)c4)nnc3s2)cc1OC	4	x	11	99	-2
CN(/N=C/c1cc(Cl)ccc1O)C1=NS(=O)(=O)c2ccccc21	10*	18	7	112	0
O=C(O)CC(C(=O)O)N1C(=O)/C(=C/C=C/c2ccco2)SC1=S (configuration not stated)	4	17	-10	99	-4

Source: PubChem
